According to ChEMBL document CHEMBL1128222, “Novel inhibitors for multidrug resistance: 1,3,5-triazacycloheptanes” (J Med Chem, 1995):

Key:
P388/ADR [1] = assay: In vitro relative vinblastin uptake into P388/ADR (murine leukemia/multidrug resistant) cells following 10 uM treatment.; assay type: functional, Mus musculus
Method in brief: (§1)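 10^6 P388/S or P388/ADR cells in 1 mL of 20 mM Hepes-buffered medium, pH 7.4. They are incubated with 4.6 kBq [3H]vinblastine with or without 10 μM compound (DMSO final 1%) at 37 °C for 30 min. Cells are then chilled, pelleted at 2 °C and washed twice in cold PBS. They are solubilized in NaOH and counted. The value is uptake relative to untreated cells.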

P388/S [2] = assay: In vitro relative vinblastin uptake into P388/s (murine leukemia) cells following 10 uM treatment.; assay type: functional, Mus musculus; method in brief: as §1
P388/ADR [3] = assay: Evaluation of inhibitory activity and adriamycin against multidrug resistant P388 cells (P388/ADR) cells; settings: Mus musculus
P388/S [4] = assay: Evaluation of inhibitory activity and cisplatin against drug sensitive P388 cells (P388/S) cells; assay type: functional, cell-based, Mus musculus; settings: Mus musculus, P388/S
Method in brief: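 P388/S or P388/ADR cells at 10^5 cells/mL in RPMI-1640/10% FCS medium. They receive graded adriamycin, mitomycin C or cisplatin, alone or together with 2.5 μM modulator, for 48 h (DMSO final 0.25%). Growth is read by MTT and the antitumor-drug IC50 is reported.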

P388/S [5] = assay: Evaluation of inhibitory activity against drug sensitive P388 cells (P388/S) cells; assay type: functional, cell-based; settings: Mus musculus
Method in brief: (§2)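 P388/S and P388/ADR murine leukemia cells are maintained by weekly intraperitoneal passage in female CDF1 mice. For the assay they are seeded at 10^5 cells/mL in RPMI-1640 with 10% FCS, 20 μM β-mercaptoethanol and 100 μg/mL kanamycin. Vinblastine is given with or without modulator (0–5.0 μM; DMSO final 0.25%) for 48 h. Growth is read by MTT and vinblastine IC50 is reported.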

P388/ADR [6] = assay: Evaluation of inhibitory activity against multidrug resistant P388 cells (P388/ADR) cells; assay type: functional, cell-based, Mus musculus; settings: Mus musculus, P388/ADR; method in brief: as §2

Row | SMILES | Relative uptake (P388/ADR [1]) | Relative uptake (P388/S [2]) | other results
1 | COc1ccc(CN2CCN(Cc3ccc(OC)c(OC)c3)C(=S)NC2=S)cc1OC | 5.26 | 1.21 | 
2 | CSC1=NC(=O)N(Cc2cccc(Cl)c2)CCN1Cc1cccc(Cl)c1 | 6.75 | 1.16 | 
3 | COc1cccc2c1C(=O)c1c(O)c3c(c(O)c1C2=O)C[C@@](O)(C(=O)CO)C[C@@H]3OC1C[C@H](N)[C@H](O)[C@H](C)O1.CSC1=NC(=O)N(Cc2ccc(Cl)cc2)CCN1Cc1ccc(Cl)cc1 (some centres not stated) |  |  | IC50 (P388/ADR [3]): 90 nM; IC50 (P388/S [4]): 13 nM
4 | O=C1NC(=S)N(Cc2ccc(Cl)cc2)CCN1Cc1ccc(Cl)cc1 | 5.35 | 1.3 | 
5 | Clc1ccc(CNCCNCc2ccc(Cl)cc2)cc1 | 2.62 | 1.04 | 
6 | COc1ccc(CN2CCCN(Cc3ccc(OC)c(OC)c3)C(=O)NC2=O)cc1OC | 1.11 | 1.06 | 
7 | S=C1NC(=S)N(Cc2ccc(Cl)cc2)CCN1Cc1ccc(Cl)cc1 | 6 | 1.48 | 
8 | O=C1NC(=O)N(Cc2cccc(Cl)c2)CCCN1Cc1cccc(Cl)c1 | 2.62 | 1.12 | 
9 | O=C1NC(=S)N(Cc2cccc(Cl)c2)CCN1Cc1cccc(Cl)c1 | 6.14 | 1.26 | 
10 | S=C1NC(=S)N(Cc2cccc(Cl)c2)CCN1Cc1cccc(Cl)c1 | 5.34 | 1.34 | 
11 | COc1ccc(CN2CCN(Cc3ccc(OC)c(OC)c3)C(=O)NC2=O)cc1OC | 1.16 | 0.93 | 
12 | COc1ccc(CN2CCN(Cc3ccc(OC)c(OC)c3)C(=S)NC2=O)cc1OC | 2.36 | 1.14 | 
13 | COc1cccc2c1C(=O)c1c(O)c3c(c(O)c1C2=O)C[C@@](O)(C(=O)CO)C[C@@H]3O[C@H]1C[C@H](N)[C@H](O)[C@H](C)O1 [DOXORUBICIN] |  |  | IC50 (P388/S [5]): 19 nM; IC50 (P388/ADR [6]): 360 nM
14 | CO[C@@]12[C@H](COC(N)=O)C3=C(C(=O)C(C)=C(N)C3=O)N1C[C@@H]1N[C@@H]12 [MITOMYCIN] |  |  | IC50 (P388/S [5]): 48 nM; IC50 (P388/ADR [6]): 535 nM
15 | CSC1=NC(=O)N(Cc2ccccc2)CCN1Cc1ccccc1 | 2.13 | 1.37 | 
16 | O=C1NC(=O)N(Cc2ccc(Cl)cc2)CCN1Cc1ccc(Cl)cc1 | 3.44 | 1.22 | 
17 | O=C1NC(=O)N(Cc2ccc(Cl)cc2)CCCN1Cc1ccc(Cl)cc1 | 2.86 | 1.17 | 
18 | COc1ccc(CCN(C)CCCC(C#N)(c2ccc(OC)c(OC)c2)C(C)C)cc1OC (configuration not stated) [VERAPAMIL] | 5.7 | 1.02 | 
19 | O=C1NC(=S)N(Cc2ccccc2)CCN1Cc1ccccc1 | 2.11 | 1.2 | 
20 | O=C1NC(=O)N(Cc2ccccc2)CCN1Cc1ccccc1 | 1.41 | 1.09 | 
21 | S=C1NC(=S)N(Cc2ccccc2)CCN1Cc1ccccc1 | 4.16 | 1.26 | 
22 | O=C1NC(=O)N(Cc2cccc(Cl)c2)CCN1Cc1cccc(Cl)c1 | 1.05 | 1.2 | 
23 | COC12[C@H](COC(N)=O)C3=C(C(=O)C(C)=C(N)C3=O)N1C[C@@H]1N[C@@H]12.CSC1=NC(=O)N(Cc2ccc(Cl)cc2)CCN1Cc1ccc(Cl)cc1 |  |  | IC50 (P388/ADR [3]): 264 nM; IC50 (P388/S [4]): 44 nM
24 | CSC1=NC(=S)N(Cc2ccccc2)CCN1Cc1ccccc1 | 3.44 | 1.19 | 
25 | O=C1NC(=O)N(Cc2ccccc2)CCCN1Cc1ccccc1 | 1.78 | 0.93 | 
26 | COc1ccc(CN2CCN(Cc3ccc(OC)c(OC)c3)C(SC)=NC2=O)cc1OC | 1.14 | 1.04 | 
